Test system: BlAga3
Assay: HPAEC-PAD of released products
Assay type: biochemical, Bifidobacterium longum subsp. longum
Settings: 50 mM sodium acetate pH 6.0, 45 °C, 20 min
Outline: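 His-tagged recombinant BlAga3, TALON-purified (50 mM imidazole fraction, desalted). Enzyme in 50 mM sodium acetate pH 6.0 at 45 °C for 20 min: 0.20 μg/mL with 0.1–10 mM α-D-Gal-(1→3)-L-Ara, or 0.79 μg/mL with 1.0–50 mM raffinose. Stopped with 5 % TCA; released sugars quantified by HPAEC-PAD (NaOH/sodium acetate gradient).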

Row | Km (0.1–10 mM substrate) | Km (1.0-50 mM substrate) | SMILES
1 | 0.774 ± 0.014 mM |  | OC[C@H]1O[C@H](O[C@H]2[C@@H](O)COC(O)[C@@H]2O)[C@H](O)[C@@H](O)[C@H]1O (stereo partly drawn) [GA, α-D-Gal-(1→3)-L-Ara]
2 |  | 29.5 ± 1 mM | OC[C@H]1O[C@H](OC[C@H]2O[C@H](O[C@]3(CO)O[C@H](CO)[C@@H](O)[C@@H]3O)[C@H](O)[C@@H](O)[C@@H]2O)[C@H](O)[C@@H](O)[C@H]1O [Raffinose]
